What was measured:
[1] = Change in tumor cell population in ip implanted LOX amelanotic melanoma in mice after administration of compound at 100 mg/kg; type: functional, Mus musculus; conditions: route intraperitoneal
Outline: (§1)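 Female CD2F1 mice were implanted ip with ascitic fluid holding ca. 1.7×10^6 LOX cells. Dosing was ip on days 1, 5 and 9, starting 24 h after implantation, by exact body weight, as a solution or suspension in saline plus Tween 80, freshly prepared daily. KE is the net log change in viable tumor cells from start to end of treatment. Bracketed KE assumes Poisson survival, with 60-day survivors tumor-free.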

[2] = test system: LOX amelanotic melanoma (human); test: Percent increase in life span of dying mice tested in vivo at 25 mg/kg against ip implanted LOX amelanotic melanoma in mice (60-day survivors); conditions: Mus musculus, 1440 h
[3] = test system: P388; test: Change in tumor cell population in ip implanted P388 Leukemia in mice after administration of compound at 12.5 mg/kg; type: functional, Mus musculus; conditions: route intraperitoneal
Outline: (§2)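 Female Portage-CD2F1 mice were inoculated ip with ascitic fluid holding ca. 5.2×10^6 P388 cells. Dosing was ip on days 1-5, starting 24 h after inoculation, by average body weight, as a solution or suspension in saline plus Tween 80. KE is the net log change in viable tumor cell population from start to end of the treatment period.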

[4] = test system: L1210 (Mus musculus); test: Concentration required to inhibit tumor growth in L1210, murine lymphocytic leukemia cell line
[5] = test system: P388; test: Percent increase in life span of dying mice tested in vivo at 100 mg/kg against ip implanted P388 Leukemia in mice; type: functional; conditions: Mus musculus, route intraperitoneal
Outline: (§3)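 Portage-CD2F1 female mice inoculated ip with ascitic fluid carrying ca. 5.2×10^6 P388 leukemia cells. Drug given ip daily on days 1-5, starting 24 h after inoculation, dosed by average body weight. %ILS is from the median day of death of dying mice versus controls.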

[6] = Percent increase in life span of dying mice tested in vivo at 100 mg/kg against ip implanted LOX amelanotic melanoma in mice (60-day survivors); type: functional; conditions: Mus musculus, 1440 h, route intraperitoneal
Outline: (§4)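 Female CD2F1 mice implanted ip with ascitic fluid carrying ca. 1.7×10^6 LOX amelanotic melanoma cells. Drug given ip on days 1, 5 and 9, starting 24 h after implant, dosed by exact body weight; solutions or suspensions made fresh daily. %ILS is from the median day of death of dying mice versus controls, excluding 60-day survivors.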

[7] = test system: LOX amelanotic melanoma (human); test: Change in tumor cell population in ip implanted LOX amelanotic melanoma in mice after administration of compound at 25 mg/kg; conditions: route intraperitoneal
[8] = Percent increase in life span of dying mice tested in vivo at 200 mg/kg against ip implanted LOX amelanotic melanoma in mice (60-day survivors); type: functional; conditions: Mus musculus, 1440 h, route intraperitoneal; outline: as §4
[9] = Concentration required to inhibit tumor growth in […], human breast adenocarcinoma cell line; type: functional
Outline: (§5)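 Cells grown in RPMI 1640 with 5% fetal calf serum, 5% NuSerum IV and 20 mM HEPES, seeded and allowed to adhere overnight. Compound dissolved in RPMI-1640 plus HEPES and tested over a 5 log range (10 concentrations) for 72 h. Read-out by sulforhodamine B assay. Median-effect dose derived by nonlinear regression of the concentration-effect curve.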

[10] = test system: P388; test: Change in tumor cell population in ip implanted P388 Leukemia in mice after administration of compound at 50 mg/kg; toxic; type: functional, organism-based; set-up: dose 50 mg/kg; conditions: Mus musculus
Outline: (§6)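 P388 leukemia: ascitic fluid with ca. 5.2×10^6 cells inoculated ip into Portage-CD₂F₁ female mice. Drug given ip on days 1-5, starting 24 h after inoculation, dosed by average body weight. Vehicle was saline plus Tween 80, as a solution or suspension. KE = net log change in viable tumor cells from start to end of treatment.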

[11] = Change in tumor cell population in ip implanted LOX amelanotic melanoma in mice after administration of compound at 50 mg/kg; type: functional, Mus musculus; conditions: route intraperitoneal; outline: as §1
[12] = test system: P388; test: Change in tumor cell population in ip implanted P388 Leukemia in mice after administration of compound at 100 mg/kg; toxic; type: functional, organism-based; set-up: dose 100 mg/kg; conditions: Mus musculus; outline: as §2
[13] = test system: P388; test: Change in tumor cell population in ip implanted P388 Leukemia in mice after administration of compound at 25 mg/kg; type: functional, Mus musculus; conditions: route intraperitoneal; outline: as §2
[14] = Concentration required to inhibit tumor growth in PSN-1, human pancreatic carcinoma cell line; type: functional
Outline: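 PSN-1 pancreatic carcinoma cells exposed to compound dissolved in RPMI-1640 plus HEPES at its maximum soluble concentration for 72 h. Read-out by sulforhodamine B colorimetric assay.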

[15] = test system: A549; test: Concentration required to inhibit tumor growth in A549, human lung carcinoma (NSCLC) cell line; type: functional, cell-based; outline: as §5
[16] = test system: HT-29; test: Concentration required to inhibit tumor growth in HT29, human colon adenocarcinoma cell line; type: functional, cell-based; outline: as §5
[17] = test system: P388; test: Percent increase in life span of dying mice tested in vivo at 50 mg/kg against ip implanted P388 Leukemia in mice; type: functional; conditions: Mus musculus, route intraperitoneal; outline: as §3
[18] = test system: Mus musculus; test: Change in tumor cell population in ip implanted LOX amelanotic melanoma in mice after administration of compound at 200 mg/kg; toxic; type: functional, organism-based; set-up: dose 200 mg/kg; outline: as §1
[19] = test system: P388; test: Percent increase in life span of dying mice tested in vivo at 25 mg/kg against ip implanted P388 Leukemia in mice; type: functional; conditions: Mus musculus, route intraperitoneal; outline: as §3
[20] = Percent increase in life span of dying mice tested in vivo at 50 mg/kg against ip implanted LOX amelanotic melanoma in mice (60-day survivors); type: functional; conditions: Mus musculus, 1440 h, route intraperitoneal; outline: as §4
[21] = test system: P388; test: Percent increase in life span of dying mice tested in vivo at 12.5 mg/kg against ip implanted P388 Leukemia in mice; type: functional; conditions: Mus musculus, route intraperitoneal; outline: as §3
[22] = test system: P388; test: Change in tumor cell population in ip implanted P388 Leukemia in mice after administration of compound at 87 mg/kg; type: functional, Mus musculus; conditions: route intraperitoneal; outline: as §6
[23] = Change in tumor cell population in ip implanted LOX amelanotic melanoma in mice after administration of compound at 21.75 mg/kg; type: functional, Mus musculus; conditions: route intraperitoneal; outline: as §1
[24] = test system: P388; test: Change in tumor cell population in ip implanted P388 Leukemia in mice after administration of compound at 21.8 mg/kg; type: functional, Mus musculus; conditions: route intraperitoneal; outline: as §2
[25] = Percent increase in life span of dying mice tested in vivo at 87 mg/kg against ip implanted LOX amelanotic melanoma in mice (60-day survivors); type: functional; conditions: Mus musculus, 1440 h, route intraperitoneal
Outline: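 Nude CD2F1 female mice were implanted ip with ascitic fluid containing ca. 1.7×10^6 LOX amelanotic melanoma cells. Drug was given ip on days 1, 5 and 9, starting 24 h after implantation, and dosed by exact body weight. Solutions or suspensions were made fresh daily in saline plus Tween 80. %ILS was calculated from the median day of death of dying mice versus controls, excluding 60-day survivors.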

[26] = Change in tumor cell population in ip implanted LOX amelanotic melanoma in mice after administration of compound at 87 mg/kg; type: functional, Mus musculus; conditions: route intraperitoneal; outline: as §1
[27] = Percent increase in life span of dying mice tested in vivo at 21.75 mg/kg against ip implanted LOX amelanotic melanoma in mice (60-day survivors); type: functional; conditions: Mus musculus, 1440 h, route intraperitoneal; outline: as §4
[28] = test system: P388; test: Percent increase in life span of dying mice tested in vivo at 21.8 mg/kg against ip implanted P388 Leukemia in mice; type: functional; conditions: Mus musculus, route intraperitoneal; outline: as §3
[29] = Percent increase in life span of dying mice tested in vivo at 174 mg/kg against ip implanted LOX amelanotic melanoma in mice (60-day survivors); type: functional; conditions: Mus musculus, 1440 h, route intraperitoneal; outline: as §4
[30] = test system: P388; test: Change in tumor cell population in ip implanted P388 Leukemia in mice after administration of compound at 10.9 mg/kg; type: functional, Mus musculus; conditions: route intraperitoneal; outline: as §2
[31] = test system: P388; test: Percent increase in life span of dying mice tested in vivo at 43.5 mg/kg against ip implanted P388 Leukemia in mice; type: functional; conditions: Mus musculus, route intraperitoneal; outline: as §3
[32] = test system: P388; test: Percent increase in life span of dying mice tested in vivo at 87 mg/kg against ip implanted P388 Leukemia in mice; type: functional; conditions: Mus musculus, route intraperitoneal
Outline: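 Portage-CD2F1 female mice were inoculated ip with ascitic fluid containing ca. 5.2×10^6 P388 leukemia cells. Drug was given ip daily on days 1-5, starting 24 h after inoculation, and dosed by average body weight. %ILS was calculated from the median day of death of dying mice versus controls.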

[33] = Change in tumor cell population in ip implanted LOX amelanotic melanoma in mice after administration of compound at 43.5 mg/kg; type: functional, Mus musculus; conditions: route intraperitoneal; outline: as §1
[34] = test system: P388; test: Change in tumor cell population in ip implanted P388 Leukemia in mice after administration of compound at 43.5 mg/kg; type: functional, Mus musculus; conditions: route intraperitoneal; outline: as §2
[35] = test system: P388; test: Percent increase in life span of dying mice tested in vivo at 10.9 mg/kg against ip implanted P388 Leukemia in mice; type: functional; conditions: Mus musculus, route intraperitoneal; outline: as §3
[36] = Percent increase in life span of dying mice tested in vivo at 43.5 mg/kg against ip implanted LOX amelanotic melanoma in mice (60-day survivors); type: functional; conditions: Mus musculus, 1440 h, route intraperitoneal; outline: as §4
[37] = Change in tumor cell population in ip implanted LOX amelanotic melanoma in mice after administration of compound at 174 mg/kg; type: functional, Mus musculus; conditions: route intraperitoneal; outline: as §1

Molecule `CNC(=O)OCc1nc(SC)n(C)c1COC(=O)NC` has a KE [1] of -4, an ILS at 25 mg/kg [2] of 34% and a KE [3] of -1.5. For the same molecule, the IC50 [4] was 4.3 µM, the ILS at 100 mg/kg [5] was -34% and the ILS at 100 mg/kg [6] was 143%. For the same molecule, the KE [7] was 0.3, the ILS at 200 mg/kg [8] was -24% and the IC50 [9] was 347 µM. For the same molecule, the KE [10] was “Toxic”, the KE [11] was -2.9 and the KE [12] was “Toxic”. For the same molecule, the KE [13] was -4.1, the IC50 [14] was 110 µM and the IC50 [15] was 218 µM. For the same molecule, the IC50 ([16]; Homo sapiens, HT-29) was 162 µM, the IC50 ([16]; ht-29) was 108 µM and the ILS at 50 mg/kg [17] was 17%. The KE [18] was “Toxic”, the ILS at 25 mg/kg [19] was 96% and the ILS at 50 mg/kg [20] was 117%. The ILS at 12.5 mg/kg [21] was 59%.

`CCSc1nc(COC(=O)NC)c(COC(=O)NC)n1C` showed a KE [22] of -4.3, a KE [23] of -0.2 and a KE [24] of -1.3. The ILS at 87 mg/kg [25] was 85%, the KE [26] was -2.1 and the ILS at 21.75 mg/kg [27] was 44%. For the same molecule, the ILS at 21.8 mg/kg [28] was 56%, the ILS at 174 mg/kg [29] was 95% and the KE [30] was -0.6. The ILS at 43.5 mg/kg [31] was 64%, the ILS at 87 mg/kg [32] was 99% and the KE [33] was -0.5. It also gave a KE [34] of -1.9, an ILS at 10.9 mg/kg [35] of 47% and an ILS at 43.5 mg/kg [36] of 52%. For the same molecule, the KE [37] was -2.5.
